Results as given in ChEMBL document CHEMBL1142874, “Design and synthesis of anticonvulsants from a combined phthalimide-GABA-anilide and hydrazone pharmacophore” (Eur J Med Chem, 2007).
The source made the active and inactive calls. The rule behind the calls is not given here.

Key:
Mus musculus [1] = experiment: Neurotoxicity in Albino CF1 mouse at 300 mg/kg, ip after 4 hrs by Rotarod test; format: toxicity, organism-based; design: dose 300 mg/kg, route intraperitoneal; conditions: in vivo
Procedure, shortened: (§1)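 Rotarod test in mice pre-trained to stay on the rod for two consecutive 90 s trials. Compounds given i.p. at 30, 100 or 300 mg/kg, with testing at 0.5 h and 4 h. Deficit was scored as failure to keep balance on the rod for 1 min in each of three trials. The value recorded is the lowest dose affecting half or more of the mice.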

Mus musculus [2] = experiment: Anticonvulsant activity against subcutaneous strychnine-induced seizure in Albino CF1 mouse at 300 mg/kg, ip after 4 hrs; format: functional, organism-based; design: dose 300 mg/kg
Procedure, shortened: (§2)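 Test compounds given i.p. to mice at 0.01 mL/g, at 30, 100 or 300 mg/kg. The seizure challenge followed at 0.5 h and at 4 h after dosing. The value recorded is the lowest dose that protected half or more of the mice. Where no activity was seen, the maximum dose given was 300 mg/kg.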

Mus musculus [3] = experiment: Neurotoxicity in Albino CF1 mouse at 100 mg/kg, ip after 0.5 hrs by Rotarod test; format: toxicity, organism-based; design: dose 100 mg/kg, route intraperitoneal; conditions: in vivo; procedure, shortened: as §1
Mus musculus [4] = experiment: Anticonvulsant activity against intraperitoneal picrotoxin-induced seizure in Albino CF1 mouse at 100 mg/kg, ip after 4 hrs; format: functional, organism-based; design: dose 100 mg/kg
Procedure, shortened: (§3)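 Mice received the test compound by intraperitoneal injection at 30, 100 or 300 mg/kg. They were then challenged with intraperitoneal picrotoxin and scored for anticonvulsant protection 0.5 h or 4 h after dosing. The value recorded is the lowest dose that protected half or more of the mice. A dash means no activity up to 300 mg/kg.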

Mus musculus [5] = experiment: Anticonvulsant activity against subcutaneous pentylenetetrazole-induced seizure in Albino CF1 mouse at 100 mg/kg, ip after 4 hrs; format: functional, organism-based; design: dose 100 mg/kg; procedure, shortened: as §2
Mus musculus [6] = experiment: Anticonvulsant activity in Albino CF1 mouse upto 300 mg/kg, ip in maximal electroshock seizure test; format: functional, organism-based; design: dose 300 mg/kg
Procedure, shortened: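 Mice dosed i.p. (0.01 mL/g) at 30, 100 and 300 mg/kg. Electroshock challenge run 30 min and 4 h after dosing.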

Mus musculus [7] = experiment: Anticonvulsant activity against subcutaneous pentylenetetrazole-induced seizure in Albino CF1 mouse at 300 mg/kg, ip after 0.5 hrs; format: functional, organism-based; design: dose 300 mg/kg; procedure, shortened: as §2
Mus musculus [8] = experiment: Anticonvulsant activity against subcutaneous strychnine-induced seizure in Albino CF1 mouse at 100 mg/kg, ip after 0.5 hrs; format: functional, organism-based; design: dose 100 mg/kg; procedure, shortened: as §2
Mus musculus [9] = experiment: Anticonvulsant activity against intraperitoneal picrotoxin-induced seizure in Albino CF1 mouse at 30 mg/kg, ip after 0.5 hrs; format: functional, organism-based; design: dose 30 mg/kg; procedure, shortened: as §3
Mus musculus [10] = experiment: Anticonvulsant activity against intraperitoneal picrotoxin-induced seizure in Albino CF1 mouse at 300 mg/kg, ip after 4 hrs; format: functional, organism-based; design: dose 300 mg/kg; procedure, shortened: as §3
Mus musculus [11] = experiment: Anticonvulsant activity against subcutaneous pentylenetetrazole-induced seizure in Albino CF1 mouse at 300 mg/kg, ip after 4 hrs; format: functional, organism-based; design: dose 300 mg/kg; procedure, shortened: as §2
Mus musculus [12] = experiment: Neurotoxicity in Albino CF1 mouse at 30 mg/kg, ip after 0.5 hrs by Rotarod test; format: toxicity, organism-based; design: dose 30 mg/kg, route intraperitoneal; conditions: in vivo; procedure, shortened: as §1
Mus musculus [13] = experiment: Anticonvulsant activity against intraperitoneal picrotoxin-induced seizure in Albino CF1 mouse at 300 mg/kg, ip after 0.5 hrs; format: functional, organism-based; design: dose 300 mg/kg; procedure, shortened: as §3
Mus musculus [14] = experiment: Anticonvulsant activity against subcutaneous pentylenetetrazole-induced seizure in Albino CF1 mouse at 100 mg/kg, ip after 0.5 hrs; format: functional, organism-based; design: dose 100 mg/kg; procedure, shortened: as §2
Mus musculus [15] = experiment: Anticonvulsant activity against intraperitoneal picrotoxin-induced seizure in Albino CF1 mouse at 100 mg/kg, ip after 0.5 hrs; format: functional, organism-based; design: dose 100 mg/kg; procedure, shortened: as §3
Mus musculus [16] = experiment: Anticonvulsant activity against subcutaneous strychnine-induced seizure in Albino CF1 mouse at 300 mg/kg, ip after 0.5 hrs; format: functional, organism-based; design: dose 300 mg/kg; procedure, shortened: as §2

Row | SMILES | Activity (Mus musculus [1]) | Activity (Mus musculus [2]) | Activity (Mus musculus [3]) | Activity (Mus musculus [4]) | Activity (Mus musculus [5]) | Activity (Mus musculus [6]) | Activity (Mus musculus [7]) | Activity (Mus musculus [8]) | Activity (Mus musculus [9]) | Activity (Mus musculus [10]) | Activity (Mus musculus [11]) | Activity (Mus musculus [12]) | Activity (Mus musculus [13]) | Activity (Mus musculus [14]) | Activity (Mus musculus [15]) | Activity (Mus musculus [16])
1 | Cc1cccc(C)c1NC(=O)CCCN1C(=O)c2ccccc2C1=O | Active | Active | Active | Active | Active | inactive | inactive | Active | Active |  |  |  |  |  |  | 
2 | O=C(CCCN1C(=O)c2ccccc2C1=O)Nc1ccc(Cl)cc1 | Active | Active |  |  |  | inactive | inactive | Active |  | inactive | inactive | Active | Active |  |  | 
3 | Cc1cc(NC(=O)CCCN2C(=O)c3ccccc3C2=O)ccc1Br | Active | inactive | Active |  |  | inactive |  |  |  | Active | inactive |  |  | Active | Active | inactive
